The record followed here is ChEMBL document CHEMBL4028826, “Virtual screen to NMR (VS2NMR): Discovery of fragment hits for the CBP bromodomain” (Bioorg Med Chem Lett, 2017).

Assay [1] has as its target T1, CREB-binding protein (Homo sapiens, UniProt Q92793). The assay is described as follows: Residual binding of human CBP expressed in Escherichia coli to histone H4 tetraacetylated peptide at 0.5 mM by Alphascreen assay relative to control. Background: In Alpha technology, singlet oxygen from a donor bead excites a nearby acceptor bead.
Target sequence in this assay (Q92793 2-2442 limits assumed): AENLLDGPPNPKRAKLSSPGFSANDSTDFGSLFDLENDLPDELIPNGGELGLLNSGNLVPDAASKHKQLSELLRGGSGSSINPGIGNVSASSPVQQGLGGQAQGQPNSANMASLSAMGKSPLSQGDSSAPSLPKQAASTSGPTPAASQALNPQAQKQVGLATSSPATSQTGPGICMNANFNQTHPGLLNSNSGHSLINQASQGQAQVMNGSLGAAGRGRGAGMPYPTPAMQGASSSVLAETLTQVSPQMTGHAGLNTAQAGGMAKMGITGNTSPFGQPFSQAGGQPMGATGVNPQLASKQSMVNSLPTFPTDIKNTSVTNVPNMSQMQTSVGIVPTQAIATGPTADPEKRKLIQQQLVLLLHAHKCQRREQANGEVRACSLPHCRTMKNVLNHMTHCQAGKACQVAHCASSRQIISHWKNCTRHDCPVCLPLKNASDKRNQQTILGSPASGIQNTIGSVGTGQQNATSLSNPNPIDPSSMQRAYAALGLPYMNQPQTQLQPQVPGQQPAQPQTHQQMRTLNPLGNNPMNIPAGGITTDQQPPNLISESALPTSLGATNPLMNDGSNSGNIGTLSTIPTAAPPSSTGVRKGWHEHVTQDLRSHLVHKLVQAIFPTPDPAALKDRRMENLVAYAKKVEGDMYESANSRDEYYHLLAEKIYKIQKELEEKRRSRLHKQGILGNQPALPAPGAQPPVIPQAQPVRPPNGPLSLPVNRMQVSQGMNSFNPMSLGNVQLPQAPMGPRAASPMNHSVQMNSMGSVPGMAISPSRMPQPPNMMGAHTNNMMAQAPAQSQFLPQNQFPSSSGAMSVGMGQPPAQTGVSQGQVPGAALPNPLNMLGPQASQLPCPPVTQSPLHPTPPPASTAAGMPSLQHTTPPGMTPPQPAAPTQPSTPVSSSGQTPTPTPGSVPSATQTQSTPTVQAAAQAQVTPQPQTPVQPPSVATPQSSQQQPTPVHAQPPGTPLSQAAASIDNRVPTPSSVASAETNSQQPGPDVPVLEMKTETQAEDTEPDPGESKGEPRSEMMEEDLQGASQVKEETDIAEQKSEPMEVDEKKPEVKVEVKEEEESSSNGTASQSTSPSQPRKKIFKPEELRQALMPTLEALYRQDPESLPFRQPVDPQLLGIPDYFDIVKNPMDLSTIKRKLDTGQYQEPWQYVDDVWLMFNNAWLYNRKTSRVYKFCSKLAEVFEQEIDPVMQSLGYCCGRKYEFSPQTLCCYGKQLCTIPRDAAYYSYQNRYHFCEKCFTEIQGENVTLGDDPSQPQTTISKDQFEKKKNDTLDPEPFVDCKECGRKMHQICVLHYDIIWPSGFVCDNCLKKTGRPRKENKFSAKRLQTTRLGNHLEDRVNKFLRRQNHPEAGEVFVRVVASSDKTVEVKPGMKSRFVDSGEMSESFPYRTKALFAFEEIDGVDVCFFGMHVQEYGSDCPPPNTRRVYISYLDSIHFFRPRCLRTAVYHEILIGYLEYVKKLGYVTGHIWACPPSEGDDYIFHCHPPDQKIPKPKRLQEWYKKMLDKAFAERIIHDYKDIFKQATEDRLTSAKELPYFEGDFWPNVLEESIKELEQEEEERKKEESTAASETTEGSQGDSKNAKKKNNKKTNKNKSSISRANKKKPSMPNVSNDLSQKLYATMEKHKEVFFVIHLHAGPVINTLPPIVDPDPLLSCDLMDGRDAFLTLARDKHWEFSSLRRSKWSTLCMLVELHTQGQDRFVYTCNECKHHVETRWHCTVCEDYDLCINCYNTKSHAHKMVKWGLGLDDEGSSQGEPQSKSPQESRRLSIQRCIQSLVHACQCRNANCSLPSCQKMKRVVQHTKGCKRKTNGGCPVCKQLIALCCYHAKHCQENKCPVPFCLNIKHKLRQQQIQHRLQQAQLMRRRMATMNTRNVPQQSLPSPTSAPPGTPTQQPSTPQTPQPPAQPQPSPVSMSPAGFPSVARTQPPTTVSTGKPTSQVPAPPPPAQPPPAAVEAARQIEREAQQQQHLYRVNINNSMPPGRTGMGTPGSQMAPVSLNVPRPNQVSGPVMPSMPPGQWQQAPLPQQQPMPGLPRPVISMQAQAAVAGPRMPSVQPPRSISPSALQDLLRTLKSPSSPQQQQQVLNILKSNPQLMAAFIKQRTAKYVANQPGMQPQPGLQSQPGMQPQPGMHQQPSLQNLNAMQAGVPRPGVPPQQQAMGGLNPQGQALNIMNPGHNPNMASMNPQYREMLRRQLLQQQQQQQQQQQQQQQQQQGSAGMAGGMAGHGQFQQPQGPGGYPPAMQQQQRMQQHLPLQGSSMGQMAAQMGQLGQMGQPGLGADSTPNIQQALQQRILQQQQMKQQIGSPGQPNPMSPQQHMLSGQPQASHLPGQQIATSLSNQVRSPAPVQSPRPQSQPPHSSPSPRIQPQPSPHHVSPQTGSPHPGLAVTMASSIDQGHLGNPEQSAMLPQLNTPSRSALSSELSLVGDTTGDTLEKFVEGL
In assay [2] the target is T1, CREB-binding protein. As to the kind of experiment: Inhibition of histone H4 tetraacetylated peptide binding to human CBP by Alphascreen assay. The method in brief:
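AlphaScreen competition with a tetra-acetylated 21-mer histone H4 peptide as the competitor for the CBP bromodomain. IC50 was obtained by curve fitting of 10-point dose responses.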

For assay [3], the target named is T1, CREB-binding protein. As to the kind of experiment: Binding affinity to CBP (unknown origin) assessed as change in melting temperature at 1 mM by differential scanning fluorimetric method. The method in brief: (§1)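 Differential scanning fluorimetry with bromodomain at 2 μM and ligand at 1 mM. The reported shift in melting temperature is the median of at least nine measurements for each ligand/bromodomain pair.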
A general note: Differential scanning fluorimetry follows unfolding on heating by fluorescence.
Target sequence in this assay (Q92793 2-2442 limits assumed): as above

Assay [4] concerns the target T1, CREB-binding protein. The assay is described as follows: Binding affinity to partial length human DNA-tagged CBP (R1081 to G1197 residues) expressed in bacterial expression system by qPCR analysis. The method in brief: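 Competition-binding assay using DNA-tagged CBP bromodomain against an undisclosed proprietary ligand, with quantitative PCR read-out. KD was obtained by curve fitting of 12-point dose responses run in duplicate.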
For orientation: Real-time PCR tracks product formation cycle by cycle.

Assay [5] addresses Histone acetyltransferase p300 (Homo sapiens) (UniProt Q09472). As to the kind of experiment: Binding affinity to EP300 (unknown origin) assessed as change in melting temperature at 1 mM by differential scanning fluorimetric method. The method in brief:
as §1

Chain of Histone acetyltransferase p300 (Homo sapiens) (Q09472 whole entry): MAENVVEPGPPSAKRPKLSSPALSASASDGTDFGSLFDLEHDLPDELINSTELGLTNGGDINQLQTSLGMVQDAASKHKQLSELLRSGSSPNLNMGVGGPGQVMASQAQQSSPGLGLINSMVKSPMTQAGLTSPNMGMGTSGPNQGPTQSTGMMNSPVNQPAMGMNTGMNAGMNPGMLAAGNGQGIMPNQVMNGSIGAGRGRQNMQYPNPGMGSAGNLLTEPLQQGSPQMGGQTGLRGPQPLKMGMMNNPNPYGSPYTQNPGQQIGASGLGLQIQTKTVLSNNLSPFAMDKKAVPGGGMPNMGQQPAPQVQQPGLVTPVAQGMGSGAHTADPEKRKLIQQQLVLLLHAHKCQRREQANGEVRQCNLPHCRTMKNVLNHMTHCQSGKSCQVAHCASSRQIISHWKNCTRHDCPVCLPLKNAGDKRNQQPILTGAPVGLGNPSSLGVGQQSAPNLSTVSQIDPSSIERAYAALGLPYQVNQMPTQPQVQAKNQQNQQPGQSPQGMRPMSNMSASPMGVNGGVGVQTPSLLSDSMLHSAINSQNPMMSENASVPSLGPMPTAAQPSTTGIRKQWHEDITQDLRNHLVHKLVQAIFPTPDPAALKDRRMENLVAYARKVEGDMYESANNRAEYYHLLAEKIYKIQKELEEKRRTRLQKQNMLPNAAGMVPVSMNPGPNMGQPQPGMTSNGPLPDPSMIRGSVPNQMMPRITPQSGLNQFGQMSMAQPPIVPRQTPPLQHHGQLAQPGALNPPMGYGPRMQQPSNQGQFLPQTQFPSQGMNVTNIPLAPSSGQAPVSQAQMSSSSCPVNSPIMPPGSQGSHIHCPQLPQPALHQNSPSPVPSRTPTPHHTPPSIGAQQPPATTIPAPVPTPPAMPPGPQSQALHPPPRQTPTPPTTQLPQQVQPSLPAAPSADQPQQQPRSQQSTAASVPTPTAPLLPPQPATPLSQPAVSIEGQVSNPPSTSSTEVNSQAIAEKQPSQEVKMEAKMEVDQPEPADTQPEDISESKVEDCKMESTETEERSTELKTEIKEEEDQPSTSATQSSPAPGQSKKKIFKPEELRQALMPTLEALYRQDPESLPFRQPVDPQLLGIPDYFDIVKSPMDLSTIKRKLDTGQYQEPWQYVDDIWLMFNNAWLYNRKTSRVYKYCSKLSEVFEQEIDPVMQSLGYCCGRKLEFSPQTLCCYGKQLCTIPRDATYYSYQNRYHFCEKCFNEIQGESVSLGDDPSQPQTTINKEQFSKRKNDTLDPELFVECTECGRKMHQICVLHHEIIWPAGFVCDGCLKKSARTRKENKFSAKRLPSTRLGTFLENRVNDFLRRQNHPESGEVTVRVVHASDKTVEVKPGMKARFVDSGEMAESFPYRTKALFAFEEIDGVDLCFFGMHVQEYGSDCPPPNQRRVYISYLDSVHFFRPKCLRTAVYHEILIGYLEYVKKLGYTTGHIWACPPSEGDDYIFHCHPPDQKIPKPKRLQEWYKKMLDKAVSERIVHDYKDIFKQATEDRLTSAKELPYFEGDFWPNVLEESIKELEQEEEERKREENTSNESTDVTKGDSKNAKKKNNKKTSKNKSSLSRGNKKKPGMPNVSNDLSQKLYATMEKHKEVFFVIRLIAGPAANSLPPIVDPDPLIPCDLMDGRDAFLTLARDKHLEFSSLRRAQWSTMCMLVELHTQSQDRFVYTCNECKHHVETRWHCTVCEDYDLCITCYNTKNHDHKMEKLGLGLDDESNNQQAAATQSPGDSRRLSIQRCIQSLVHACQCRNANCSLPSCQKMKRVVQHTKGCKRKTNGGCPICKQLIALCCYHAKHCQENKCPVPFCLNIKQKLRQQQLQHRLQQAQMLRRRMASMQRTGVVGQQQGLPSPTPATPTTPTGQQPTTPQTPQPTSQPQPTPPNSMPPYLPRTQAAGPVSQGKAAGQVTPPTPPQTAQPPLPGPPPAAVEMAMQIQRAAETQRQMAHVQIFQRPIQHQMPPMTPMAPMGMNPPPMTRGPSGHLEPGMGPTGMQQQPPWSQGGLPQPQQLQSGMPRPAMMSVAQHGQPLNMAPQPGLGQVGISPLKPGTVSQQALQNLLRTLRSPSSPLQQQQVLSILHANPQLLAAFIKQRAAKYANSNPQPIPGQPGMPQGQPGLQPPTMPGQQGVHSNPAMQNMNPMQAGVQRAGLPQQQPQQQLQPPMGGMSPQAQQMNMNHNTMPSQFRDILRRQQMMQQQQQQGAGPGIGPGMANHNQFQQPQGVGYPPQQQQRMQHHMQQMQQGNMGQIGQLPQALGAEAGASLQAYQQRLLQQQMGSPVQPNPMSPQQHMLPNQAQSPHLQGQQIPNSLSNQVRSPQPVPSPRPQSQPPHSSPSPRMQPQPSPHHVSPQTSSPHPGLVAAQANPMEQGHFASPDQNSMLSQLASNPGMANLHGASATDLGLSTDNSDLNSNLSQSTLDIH

Usually residual activity stands for the signal under treatment as a percentage of the control signal. Turning to `CC(=O)Nc1ccc(SCC#N)cc1`, the residual activity in assay [1] was determined as 74%. The term IC50 denotes the concentration that gives 50% inhibition. As a reminder, the ΔTm is the change in melting temperature against a reference sample. The term Kd denotes the constant that tells how readily two partners part at equilibrium. Read a high Kd as weaker binding. Consider `COC(=O)c1ccc2[nH]c(=O)oc2c1`, for which the half-inhibitory concentration (IC50) in assay [2] was determined as 455 µM. Moreover, the results for the ΔTm in assay [3] and in assay [5] were 2.3 °C and 1.4 °C, respectively. For the same molecule, the residual activity in assay [1] amounted to 34%. The molecule also gave a Kd in assay [4] of 85 µM.

In the case of `Cc1nnc2ccc(N3CCOCC3)nn12`, the residual activity in assay [1] was determined as 102%.

`CS(=O)(=O)NCc1ccc2c(c1)OCO2`: the residual activity in assay [1] stood at 100%.

With `COC(=O)c1ccc(C(C)=O)cc1`, in assay [1], the residual activity turned out to be 92%. Same read-out and setting: the figure for `CCn1cnc2ccc(C(=O)OC)cc21` is 79%.

With `CNC(=O)c1cc(Br)c[nH]1`, the IC50 in assay [2] was determined as 40 µM. For the same molecule, the ΔTm was 7.3 °C in assay [3] and 7 °C in assay [5]. Also, the residual activity in assay [1] stood at 0.1%. In assay [4], this molecule displayed a dissociation constant Kd of 4 µM. Take `COC(=O)N1CCC(C(=O)O)CC1`: the residual activity in assay [1] stood at 56%.

As for `O=c1[nH]c(=O)n([C@H]2C[C@H](O)[C@H](CO)O2)cc1F`, in assay [1], the residual activity came out at 98%. Regarding `COc1ccc(-c2c[nH]nc2N)cc1OC`, the ΔTm in assay [3] is -0.1 °C; in assay [5], -1.3 °C. Further, in assay [1], the residual activity was 48%. In the case of `Cn1ncc2c1CCCC2=O`, the residual activity in assay [1] was determined as 100%.

With `COc1cc(C(C)=O)ccc1N`, the figures for the ΔTm in assay [3] and in assay [5] were 2.4 °C and 2.6 °C, respectively. Besides, the residual activity in assay [1] is 37%. In the case of `Cc1nc2ccc(NS(C)(=O)=O)cc2o1`, the residual activity in assay [1] was 92%.

Regarding `CC(=O)c1cn(C)c2ccccc12`, the results for the ΔTm in assay [3] and in assay [5] were 2.9 °C and 2.6 °C, respectively. Moreover, the residual activity in assay [1] was 31%. Turning to `CNC(=O)c1ccc(C(F)(F)F)nc1`, the residual activity in assay [1] amounted to 96%. `O=C(O)[C@@H]1CS[C@H](c2ccc(F)cc2)N1`: the residual activity in assay [1] amounted to 94%. With `CCc1nnc2cccc(Cl)n12`, in assay [1], the residual activity came to 85%. On the same count and under the same terms, the figure for `CC(=O)c1ccc(O)c2[nH]c(=O)ccc12` is 93%; for `Cc1nnsc1Sc1ccccn1` it is 92%; for `CC(=O)c1ccc(CC#N)s1` it is 56%.
